Published values gathered from unrelated publications.
Compare with care: the assays were run in different laboratories.
ABL1 phosphorylated: Tyrosine-protein kinase ABL1, phosphorylated (ABL1, Homo sapiens, UniProt P00519)
ABL1 T315I phosphorylated: Tyrosine-protein kinase ABL1, phosphorylated (ABL1, Homo sapiens, UniProt P00519, T315I)
ABL1 Y253F phosphorylated: Tyrosine-protein kinase ABL1, phosphorylated (ABL1, Homo sapiens, UniProt P00519, Y253F)
ABL1 Y253F: Tyrosine-protein kinase ABL1 (ABL1, Homo sapiens, UniProt P00519, Y253F)
ABL1 H396P non-phosphorylated: Tyrosine-protein kinase ABL1, non-phosphorylated (ABL1, Homo sapiens, UniProt P00519, H396P)
ABL1 M351T: Tyrosine-protein kinase ABL1 (ABL1, Homo sapiens, UniProt P00519, M351T)
ABL1 F317L phosphorylated: Tyrosine-protein kinase ABL1, phosphorylated (ABL1, Homo sapiens, UniProt P00519, F317L)
ABL1 F317L non-phosphorylated: Tyrosine-protein kinase ABL1, non-phosphorylated (ABL1, Homo sapiens, UniProt P00519, F317L)
ABL1 H396P phosphorylated: Tyrosine-protein kinase ABL1, phosphorylated (ABL1, Homo sapiens, UniProt P00519, H396P)
ABL1 non-phosphorylated: Tyrosine-protein kinase ABL1, non-phosphorylated (ABL1, Homo sapiens, UniProt P00519)

With COC(=O)Nc1nc2ccc(C(=O)c3ccccc3)cc2[nH]1 the remaining binding was 0.9% (ABL1 phosphorylated; cell-free assay, competition with immobilised ligand; 10 µM).
With O=C(c1ccc(Nc2ncc(Cl)c(-c3ccc(Cl)s3)n2)cc1)N1CCC(N2CCCC2)CC1 the remaining binding was 1.1% (ABL1 T315I phosphorylated; binding, competition with immobilised ligand; 1 µM).
With CCN1CCN(Cc2ccc(C(=O)Nc3ccc(C)c(Oc4ccc5c(c4)CC(=O)N5)c3)cc2C(F)(F)F)CC1 the remaining binding was 38% (ABL1 Y253F phosphorylated; binding, competition with immobilised ligand; 1 µM).
N#Cc1ccccc1CSc1nnc2c(n1)[nH]c1ccccc12 has a remaining binding of 92% (ABL1 T315I phosphorylated; binding, competition with immobilised ligand; 10 µM).
CN1CCN(c2ccc(Nc3nccc(-c4ccccc4)n3)cc2C(F)(F)F)CC1 has a remaining binding of 16% (ABL1 Y253F; binding; 10 µM).
N[C@H]1CCN(c2nccc(-c3cnn4ncccc34)n2)C1 has a remaining binding of 88% (Tyrosine-protein kinase ABL1 (ABL1, Homo sapiens, UniProt P00519, T315I); binding; 1 µM).
O=C(NCCCN1CCOCC1)c1ccc(Nc2ncc(Cl)c(-c3ccc(Cl)s3)n2)cc1 has a remaining binding of 11% (Tyrosine-protein kinase ABL1, non-phosphorylated (ABL1, Homo sapiens, UniProt P00519, Q252H); binding, competition with immobilised ligand; 1 µM).
O=C(NS(=O)(=O)c1ccc(NCC2CCOCC2)c([N+](=O)[O-])c1)c1ccc(N2CCN(Cc3ccc(C(F)(F)F)cc3-c3ccc(Cl)cc3)CC2)cc1Oc1cnc2[nH]ccc2c1 has a remaining binding of 100% (Tyrosine-protein kinase ABL1, phosphorylated (ABL1, Homo sapiens, UniProt P00519, M351T); cell-free assay, competition with immobilised ligand; 1 µM).
With CNC(=O)[C@@H]1CC[C@@H](n2c(-c3ccc4cnccc4c3)nc3ccc(C(=O)NCc4cccc(C(N)=O)c4)cc32)C1 the remaining binding was 100% (Tyrosine-protein kinase ABL1, non-phosphorylated (ABL1, Homo sapiens, UniProt P00519, T315I); binding, competition with immobilised ligand; 1 µM).
The remaining binding of CC(C)(C)c1ccc(-c2nc(CBr)nn2-c2cccc(O)c2)cc1 is reported as 82% (ABL1 T315I phosphorylated; cell-free assay, competition with immobilised ligand; 10 µM).
The remaining binding of O=C(O)[C@H]1[C@H](Cn2nnc3ccccc3c2=O)CC[C@@H]1C(=O)c1ccc(OCCC2CCOCC2)cc1 is reported as 94% (ABL1 H396P non-phosphorylated; cell-free assay, competition with immobilised ligand; 1 µM).
Cc1cnn2ncc(-c3ccnc(N(C)C)n3)c2c1 has a remaining binding of 91% (ABL1 M351T; binding; 1 µM).
O=C(NCC1CCOCC1)c1n[nH]cc1NC(=O)c1c(F)cccc1F gave a remaining binding of 88% (ABL1 F317L phosphorylated; binding, competition with immobilised ligand; 1 µM).
The remaining binding of CN(c1nccc(-c2cnn3ncccc23)n1)C1CC1 is reported as 100% (Tyrosine-protein kinase ABL1 (ABL1, Homo sapiens, UniProt P00519, Q252H); binding; 1 µM).
The remaining binding of Cc1cnc(Nc2ccc(C(=O)N3CCC(N4CCCC4)CC3)cc2)nc1-c1cc2ccccc2s1 is reported as 59% (ABL1 F317L non-phosphorylated; binding, competition with immobilised ligand; 1 µM).
COc1cnc(Nc2cccc(S(N)(=O)=O)c2)nc1N1CCN(c2ccccc2)C(=O)C1 has a remaining binding of 93% (ABL1 phosphorylated; binding, competition with immobilised ligand; 1 µM).
CCCCN(CCCC)C(=O)CN1C[C@@H](c2cc(OC)c3c(c2)OCO3)[C@H](C(=O)O)[C@H]1CC(C)(C)CCC gave a remaining binding of 93.5% (ABL1 F317L phosphorylated; cell-free assay, competition with immobilised ligand; 1 µM).
c1cncc(-c2cccc(Nc3nccc(NC4CCCCC4)n3)c2)c1 gave a remaining binding of 73% (ABL1 T315I phosphorylated; binding, competition with immobilised ligand; 10 µM).
For CN(C)c1nccc(-c2cnc3ncccn23)n1, the remaining binding was 42% (Tyrosine-protein kinase ABL1 (ABL1, Homo sapiens, UniProt P00519, E255K); binding; 1 µM).
For COc1ncc2cc3ccccc3nc2c1C#N, the remaining binding was 100% (ABL1 H396P non-phosphorylated; cell-free assay, competition with immobilised ligand; 5 µM).
C=CC(=O)N1CCC(C(=O)NCC(=O)N2CCN(c3nc(-c4cnc(N)nc4C(F)F)nc(N4CCOCC4)n3)CC2)CC1 has a remaining binding of 83% (ABL1 H396P phosphorylated; binding, competition with immobilised ligand; 1 µM).
The remaining binding of N#Cc1ccc(Nc2ccc3[nH]c(=O)[nH]c3c2)c(Cl)c1 is reported as 100% (ABL1 F317L non-phosphorylated; cell-free assay, competition with immobilised ligand; 1 µM).
With O=C(c1ccc(Nc2nccc(-c3cc4ccccc4s3)n2)cc1)N1CCC(N2CCCC2)CC1 the remaining binding was 18% (ABL1 non-phosphorylated; binding, competition with immobilised ligand; 1 µM).
C[C@@H](c1ccc(-n2cnc3c(N)ncnc32)cc1)N1CCc2nn(C)c(Cc3ccccc3)c2C1=O gave a remaining binding of 47% (ABL1 Y253F phosphorylated; binding, competition with immobilised ligand; 0.1 µM).
O=C(c1ccc(Nc2ncc(Cl)c(-c3cc4ccccc4s3)n2)cc1)N1CCC(N2CCCC2)CC1 has a remaining binding of 13% (ABL1 H396P phosphorylated; binding, competition with immobilised ligand; 1 µM).
The remaining binding of CC(=O)Nc1c(C(C)=O)c(=O)n(C)c2nc(-c3ccc(Cl)cc3Cl)c(-c3ccc(Cl)cc3)cc12 is reported as 100% (ABL1 F317L phosphorylated; cell-free assay, competition with immobilised ligand; 1 µM).
O=C(NCCCN1CCOCC1)c1ccc(Nc2nccc(-c3cc4ccccc4s3)n2)cc1 has a remaining binding of 90% (ABL1 F317L non-phosphorylated; binding, competition with immobilised ligand; 1 µM).
For CC1CCCN1c1nccc(-c2cnn3ncccc23)n1 (stereo not shown), the remaining binding was 96% (ABL1 phosphorylated; binding; 1 µM).
With CN(c1ccnc(CNc2nc(Nc3ccc4c(c3)CC(=O)N4)ncc2C(F)(F)F)n1)S(C)(=O)=O the remaining binding was 40% (ABL1 phosphorylated; cell-free assay, competition with immobilised ligand; 1 µM).
O=C(Nc1c[nH]nc1C(=O)NC1CCNCC1)c1cc(F)cc(F)c1 has a remaining binding of 100% (ABL1 phosphorylated; binding, competition with immobilised ligand; 1 µM).
CCS(=O)(=O)c1cc2cc(C[C@](O)(CC(C)(C)c3ccc(F)cc3C(N)=O)C(F)(F)F)[nH]c2cn1 has a remaining binding of 90% (ABL1 F317L phosphorylated; cell-free assay, competition with immobilised ligand; 1 µM).
With C[C@@H]1CCN(c2nccc(-c3cnn4ncccc34)n2)C1 the remaining binding was 81% (ABL1 non-phosphorylated; binding; 1 µM).
COc1cnc(Nc2cccc(S(N)(=O)=O)c2)nc1N1CCN(c2ccccc2)CC1 has a remaining binding of 84% (Tyrosine-protein kinase ABL1, phosphorylated (ABL1, Homo sapiens, UniProt P00519, E255K); binding, competition with immobilised ligand; 1 µM).
The remaining binding of c1cnn2ncc(-c3ccnc(N4CCC45COC5)n3)c2c1 is reported as 48% (ABL1 M351T; binding; 1 µM).
The remaining binding of COc1cc(-c2cn(C3CCc4ccccc4N(CC(F)(F)F)C3=O)nn2)ccc1-n1ccc(C)n1 (stereo not shown) is reported as 87% (ABL1 Y253F phosphorylated; cell-free assay, competition with immobilised ligand; 1 µM).
CN(CCCC(F)(F)F)c1nccc(-c2cnn3ncccc23)n1 has a remaining binding of 89% (ABL1 Y253F; binding; 1 µM).
The remaining binding of Nc1ncc2c(n1)-c1c([nH]c3ccc(C#CC4CC4)cc13)CCCC2 is reported as 100% (ABL1 phosphorylated; binding, competition with immobilised ligand; 1 µM).
